Measured values published in ChEMBL document CHEMBL2176968, “Identification of less lipophilic riminophenazine derivatives for the treatment of drug-resistant tuberculosis” (J Med Chem, 2012).

Legend:
[1] = tested on: Mycobacterium tuberculosis; test: Antitubercular activity against multi-drug resistant Mycobacterium tuberculosis isolate 040 infected in BALB/c mouse assessed as reduction in lung bacterial load at 20 mg/kg, po qd administered 5 days per week during acute phase of infection measured after 20 days relative to untreated control; format: functional
Method in brief: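 Infection was by aerosol, depositing 50-100 bacilli per lung. Dosing began on day 10 and ran to day 30, 5 days per week, with compound in 0.5% CMC by gavage. Groups had 5-6 treated mice and 7-10 CMC-treated controls. The day after the last dose, lung homogenates were plated on supplemented 7H11 agar in duplicate for 2-3 weeks at 37°C. Results are log10 CFU per lung; means were compared by Student's t test.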

[2] = tested on: Mus musculus; test: Toxicity in BALB/c mouse infected with multi-drug resistant Mycobacterium tuberculosis isolate 040 assessed as skin discoloration at 20 mg/kg, po qd administered 5 days per week during acute phase of infection measured after 20 days; format: organism-based; parameters: dose 20 mg/kg, route oral; details: in vivo, 480 h
Method in brief: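 Mice were infected by aerosol and then dosed by gavage at 20 mg/kg in 0.5% CMC, 5 days per week, from day 10 to day 30. During treatment, discoloration of ears, internal organs and fat tissue was scored visually and ranked by color intensity.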

**Q.** `COC1CCC(/N=c2\cc3n(-c4ccc(Cl)cc4)c4ccccc4nc-3cc2Nc2ccc(C)nc2)CC1` (centres undefined) was tested. Which log10cfu [1] did it give?
**A.** The log10cfu was 3.25.

**Q.** And the Activity [2]?
**A.** Its Activity is “Non-toxic”.

**Q.** For `COc1ncccc1Nc1cc2nc3ccccc3n(-c3ccc(Cl)cc3)c-2c/c1=N\C1CCC(OC)CC1` (centres undefined), which log10cfu [1] is on record?
**A.** Its log10cfu is 4.04.

**Q.** What about the Activity [2] of the same compound?
**A.** Its Activity is “Non-toxic”.

**Q.** How did the log10cfu [1] turn out when `COc1ncccc1Nc1cc2nc3ccccc3n(-c3ccc(OC(F)(F)F)cc3)c-2c/c1=N\C1CCC(OC)CC1` (centres undefined) was run?
**A.** The log10cfu was 4.67.

**Q.** What about the Activity [2] of the same compound?
**A.** Its Activity is “Non-toxic”.

**Q.** Which log10cfu [1] does the source give for `COc1ncccc1Nc1cc2nc3ccccc3n(-c3ccc(Cl)cc3)c-2c/c1=N\C1CCOCC1` here?
**A.** The log10cfu was 4.81.

**Q.** And the Activity [2]?
**A.** The Activity was “Non-toxic”.

**Q.** What does the source list for `CC(C)/N=c1\cc2n(-c3ccc(Cl)cc3)c3ccccc3nc-2cc1Nc1ccc(Cl)cc1` [CLOFAZIMINE]?
**A.** log10cfu [1]: 3.54; Activity [2]: Toxic

**Q.** What does the source list for `COc1ncccc1Nc1cc2nc3ccccc3n(-c3ccc(F)cc3)c-2c/c1=N\C1CCC(OC)CC1` (centres undefined)?
**A.** log10cfu [1]: 4.35; Activity [2]: Toxic

**Q.** Which log10cfu [1] does the source give for `COc1ncccc1Nc1cc2nc3ccccc3n(-c3ccc(F)cc3)c-2c/c1=N\C(C)C` here?
**A.** The log10cfu was 3.91.

**Q.** What about the Activity [2] of the same compound?
**A.** The Activity was “Toxic”.
